We go through 22 molecules from ChEMBL document CHEMBL1145397, “Structure-activity relationships of a series of analogs of the endozepine octadecaneuropeptide (ODN(11)(-)(18)) on neurosteroid biosynthesis by hypothalamic explants” (2007).

Activity calls are given as the source filed them. No cut-off for these calls is given here.

Experiment [1] deals with Hypothalamus. Put plainly: Effect on neurosteroid biosynthesis assessed as conversion of [3H]pregnenolone to progesterone in frog hyphalamic explats at 1 uM after 2 hrs relative control. Type of experiment: functional, Pelophylax lessonae. The essentials: (§1)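 Frog hypothalamic explants, preincubated 15 min in HEPES/bicarbonate Ringer's (glucose, BSA, 95% O2/5% CO2, pH 7.4), then incubated 2 h at 24 °C with 10^-6 M [3H]pregnenolone in 4% propylene glycol, with or without peptide. Reaction stopped with trichloroacetic acid; steroids extracted in dichloromethane and resolved by RP-HPLC radioactivity profiles. Values are % of steroid formed without peptide, mean ± SEM of independent experiments.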

The test system of experiment [2] is Hypothalamus. Put plainly: Effect on neurosteroid biosynthesis assessed as conversion of [3H]pregnenolone to 17-Hydroxypregnenolone in frog hyphalamic explats at 1 uM after 2 hrs relative to control. The experiment is classed as functional, Pelophylax lessonae. A digest of the protocol: as §1
For experiment [3], the system named is Hypothalamus. The experiment in a line: Effect on neurosteroid biosynthesis in frog hyphalamic explats at 1 uM after 2 hrs in presence of CBR antagonist flumazenil. Type of experiment: functional, tissue-based. As to conditions: Pelophylax lessonae. A digest of the protocol:
as §1

Experiment [4] has as its system Hypothalamus. Put plainly: Effect on neurosteroid biosynthesis assessed as conversion of [3H]pregnenolone to progesterone in frog hyphalamic explats at 10 uM after 2 hrs relative control. Type of experiment: functional, Pelophylax lessonae. A digest of the protocol:
as §1

Experiment [5] deals with Hypothalamus. Put plainly: Effect on neurosteroid biosynthesis assessed as conversion of [3H]pregnenolone to 17-Hydroxypregnenolone in frog hyphalamic explats at 10 uM after 2 hrs relative to control. The experiment is classed as functional, Pelophylax lessonae. A digest of the protocol:
as §1

With “H-QATVGDVNTDRPGLLDLK-OH [QATVGDVNTDRPGLLDLK]”, the Activity was determined as 382.7% in the experiment with Hypothalamus [1] and 465.3% in the experiment on Hypothalamus [2].

For the molecule H-RPGLLDAK-OH, the Activity is 103.2% with Hypothalamus [1] and 99.5% in the experiment with Hypothalamus [2].

For the molecule H-LLDLK-OH, the Activity in the experiment with Hypothalamus [1] was 103.8%; in the experiment with Hypothalamus [2], 103.6%.

Take H-RPGLLDLA-OH: the Activity with Hypothalamus [1] worked out at 137%; with Hypothalamus [2] it was 126%.

On to H-RPGLLDLK-OH, for which the Activity came out at 281.7% with Hypothalamus [1] and 410.5% in the experiment with Hypothalamus [2]. Moreover, the result with Hypothalamus [3] was inactive.

For the molecule H-RPGLLD-OH, the Activity in the experiment with Hypothalamus [1] came to 98.6%; with Hypothalamus [2] it was 98.2%.

For the molecule H-APGLLDLK-OH [APGLLDLK], the Activity is recorded as 276.5% with Hypothalamus [1] and 402.7% in the experiment on Hypothalamus [2].

As for H-GLLDLK-OH, the values for the Activity in the experiment on Hypothalamus [1] and in the experiment on Hypothalamus [2] were 266.6% and 366.6%, respectively.

For the molecule `CC(C)C[C@@H]1NC(=O)CNC(=O)[C@@H]2CCCN2C(=O)[C@H](CCCNC(=N)N)NC(=O)[C@H](CCCCN)NC(=O)[C@H](CC(C)C)NC(=O)[C@H](CC(=O)O)NC(=O)[C@@H](CC(C)C)NC1=O`, the Activity with Hypothalamus [4] is recorded as 99.7%; with Hypothalamus [5], 99.9%.

Take H-RPGLADLK-OH: the Activity was determined as 108.5% in the experiment on Hypothalamus [1] and 92.8% in the experiment on Hypothalamus [2].

For the molecule H-PGLLDLK-OH [PGLLDLK], the values for the Activity with Hypothalamus [1] and with Hypothalamus [2] were 282.1% and 400.2%, respectively.

With H-RPGLLDL-OH, the Activity in the experiment with Hypothalamus [1] was 136.6%; in the experiment on Hypothalamus [2] it was 131.5%.

As for `CC(C)C[C@@H]1NC(=O)CNC(=O)[C@@H]2CCCN2C(=O)[C@H](CCCNC(=N)N)NC(=O)[C@H](CCCCN)NC(=O)[C@H](CC(C)C)NC(=O)[C@H](CC(=O)O)NC(=O)[C@H](CC(C)C)NC1=O`, the Activity worked out at 271.9% in the experiment on Hypothalamus [1] and 246.9% in the experiment on Hypothalamus [2].

Turning to H-RAGLLDLK-OH, the Activity with Hypothalamus [1] worked out at 265.2%; in the experiment with Hypothalamus [2], 405%.

On to H-GLLDL-OH, for which the Activity is 116.5% in the experiment on Hypothalamus [1] and 98.9% in the experiment on Hypothalamus [2].

For `CC(C)C[C@@H]1NC(=O)CNC(=O)[C@H]2CCCN2C(=O)[C@H](CCCNC(=N)N)NC(=O)[C@H](CCCCN)NC(=O)[C@H](CC(C)C)NC(=O)[C@H](CC(=O)O)NC(=O)[C@@H](CC(C)C)NC1=O`, the outcome with Hypothalamus [3] was inactive.

Consider H-RPGALDLK-OH, for which the Activity with Hypothalamus [1] stood at 104.7%; with Hypothalamus [2], 97.1%.

For the molecule H-PGLLD-OH, the Activity in the experiment with Hypothalamus [1] is on record as 101.4%; with Hypothalamus [2], 101.3%.

As for H-RPALLDLK-OH, the Activity in the experiment on Hypothalamus [1] amounted to 99%; with Hypothalamus [2], 126%.

For H-RPGLL-OH, the results for the Activity with Hypothalamus [1] and with Hypothalamus [2] were 99.6% and 97.1%, respectively.

Turning to H-RPGLLALK-OH, the results for the Activity with Hypothalamus [1] and with Hypothalamus [2] were 100.4% and 103.6%, respectively.

Consider H-PGLLDL-OH, for which the Activity in the experiment on Hypothalamus [1] stood at 137%; in the experiment with Hypothalamus [2] it was 117.5%.
